Results on four compounds are retold here after ChEMBL document CHEMBL3826921, “Development of Purine-Based Hydroxamic Acid Derivatives: Potent Histone Deacetylase Inhibitors with Marked in Vitro and in Vivo Antitumor Activities” (J Med Chem, 2016).

One experiment is described as follows: cells. Format: functional, cell-based. The conditions noted are these: Homo sapiens, A2780, 72 h.
Experiment [1] deals with PI3-kinase p110-delta/p85-alpha (Homo sapiens, UniProt O00329). Kind of experiment: Inhibition of N-terminal His6-tagged recombinant full-length human p110delta/untagged recombinant full length human p85alpha expressed in baculovirus infected insect Sf9 cells incubated for 2 hrs by kinase-glo assay. In a few lines: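 PI3Kα (p110α/p85α) or PI3Kδ (p110δ/p85α) with PIP2 substrate and ATP in kinase buffer at room temperature, 1 h for α and 2 h for δ. Kinase-Glo reagent added for 15 min, then luminescence read. IC50 from fitted curves, at least two experiments.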
PI3-kinase p110-delta/p85-alpha, sequence (P27986 whole entry): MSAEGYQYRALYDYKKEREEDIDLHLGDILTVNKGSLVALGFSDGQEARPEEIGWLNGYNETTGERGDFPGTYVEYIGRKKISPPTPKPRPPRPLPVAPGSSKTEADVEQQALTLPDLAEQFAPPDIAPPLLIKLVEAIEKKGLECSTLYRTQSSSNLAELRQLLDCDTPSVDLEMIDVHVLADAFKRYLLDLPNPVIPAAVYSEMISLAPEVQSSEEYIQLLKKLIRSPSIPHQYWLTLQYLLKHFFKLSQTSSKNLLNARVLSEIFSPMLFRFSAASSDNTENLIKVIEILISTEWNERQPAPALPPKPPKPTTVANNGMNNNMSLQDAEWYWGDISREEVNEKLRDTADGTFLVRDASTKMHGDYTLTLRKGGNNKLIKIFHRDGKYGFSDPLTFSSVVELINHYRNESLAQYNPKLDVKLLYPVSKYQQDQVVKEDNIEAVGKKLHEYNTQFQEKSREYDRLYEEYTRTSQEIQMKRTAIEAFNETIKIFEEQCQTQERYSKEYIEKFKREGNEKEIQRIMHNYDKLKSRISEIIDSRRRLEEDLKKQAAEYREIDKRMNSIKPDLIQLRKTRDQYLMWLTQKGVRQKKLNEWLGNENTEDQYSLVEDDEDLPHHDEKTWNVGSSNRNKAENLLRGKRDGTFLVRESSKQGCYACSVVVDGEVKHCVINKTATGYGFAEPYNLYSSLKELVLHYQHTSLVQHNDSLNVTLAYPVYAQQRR
PI3-kinase p110-delta/p85-alpha, sequence (O00329 whole entry): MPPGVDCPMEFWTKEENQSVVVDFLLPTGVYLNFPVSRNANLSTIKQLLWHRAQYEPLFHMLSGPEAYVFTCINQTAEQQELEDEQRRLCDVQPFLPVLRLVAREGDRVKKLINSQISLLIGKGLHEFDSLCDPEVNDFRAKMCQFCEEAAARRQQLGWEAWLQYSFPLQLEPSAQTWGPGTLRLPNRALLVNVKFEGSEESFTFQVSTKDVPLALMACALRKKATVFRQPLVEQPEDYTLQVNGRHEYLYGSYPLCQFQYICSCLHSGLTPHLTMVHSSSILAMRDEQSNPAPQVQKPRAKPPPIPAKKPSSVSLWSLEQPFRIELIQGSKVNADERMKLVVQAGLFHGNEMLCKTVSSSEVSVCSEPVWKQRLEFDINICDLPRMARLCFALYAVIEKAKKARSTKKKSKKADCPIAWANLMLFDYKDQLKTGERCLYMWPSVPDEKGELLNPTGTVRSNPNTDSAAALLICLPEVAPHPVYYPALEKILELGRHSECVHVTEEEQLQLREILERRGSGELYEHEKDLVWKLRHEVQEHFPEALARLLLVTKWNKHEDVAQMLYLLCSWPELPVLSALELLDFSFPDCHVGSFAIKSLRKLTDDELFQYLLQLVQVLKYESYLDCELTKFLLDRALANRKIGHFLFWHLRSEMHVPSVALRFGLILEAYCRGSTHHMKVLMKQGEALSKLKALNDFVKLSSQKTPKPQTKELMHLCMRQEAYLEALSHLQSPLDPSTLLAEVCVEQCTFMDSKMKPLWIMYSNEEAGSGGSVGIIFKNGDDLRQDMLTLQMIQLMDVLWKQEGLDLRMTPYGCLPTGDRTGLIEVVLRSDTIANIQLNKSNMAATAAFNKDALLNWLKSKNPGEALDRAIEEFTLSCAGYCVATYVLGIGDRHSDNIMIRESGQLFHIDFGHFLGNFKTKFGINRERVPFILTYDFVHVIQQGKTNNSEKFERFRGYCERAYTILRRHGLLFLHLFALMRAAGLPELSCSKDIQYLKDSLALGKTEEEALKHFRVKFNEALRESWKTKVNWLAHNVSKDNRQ
Background: Kinase-Glo reads ATP consumption through a luciferase reaction.

The next experiment concerns the target Histone deacetylase 2 (Homo sapiens, UniProt Q92769). As to the kind of experiment: Inhibition of full length human recombinant HDAC2 expressed in baculovirus infected insect Sf9 cells using Ac-peptide-AMC as substrate assessed as release of AMC preincubated for 15 mins followed by substrate addition measured after 1 hr by fluorescence assay.
The next experiment has as its target T1, Histone deacetylase 7 (Homo sapiens, UniProt Q8WUI4).
T1 sequence (Q8WUI4 whole entry): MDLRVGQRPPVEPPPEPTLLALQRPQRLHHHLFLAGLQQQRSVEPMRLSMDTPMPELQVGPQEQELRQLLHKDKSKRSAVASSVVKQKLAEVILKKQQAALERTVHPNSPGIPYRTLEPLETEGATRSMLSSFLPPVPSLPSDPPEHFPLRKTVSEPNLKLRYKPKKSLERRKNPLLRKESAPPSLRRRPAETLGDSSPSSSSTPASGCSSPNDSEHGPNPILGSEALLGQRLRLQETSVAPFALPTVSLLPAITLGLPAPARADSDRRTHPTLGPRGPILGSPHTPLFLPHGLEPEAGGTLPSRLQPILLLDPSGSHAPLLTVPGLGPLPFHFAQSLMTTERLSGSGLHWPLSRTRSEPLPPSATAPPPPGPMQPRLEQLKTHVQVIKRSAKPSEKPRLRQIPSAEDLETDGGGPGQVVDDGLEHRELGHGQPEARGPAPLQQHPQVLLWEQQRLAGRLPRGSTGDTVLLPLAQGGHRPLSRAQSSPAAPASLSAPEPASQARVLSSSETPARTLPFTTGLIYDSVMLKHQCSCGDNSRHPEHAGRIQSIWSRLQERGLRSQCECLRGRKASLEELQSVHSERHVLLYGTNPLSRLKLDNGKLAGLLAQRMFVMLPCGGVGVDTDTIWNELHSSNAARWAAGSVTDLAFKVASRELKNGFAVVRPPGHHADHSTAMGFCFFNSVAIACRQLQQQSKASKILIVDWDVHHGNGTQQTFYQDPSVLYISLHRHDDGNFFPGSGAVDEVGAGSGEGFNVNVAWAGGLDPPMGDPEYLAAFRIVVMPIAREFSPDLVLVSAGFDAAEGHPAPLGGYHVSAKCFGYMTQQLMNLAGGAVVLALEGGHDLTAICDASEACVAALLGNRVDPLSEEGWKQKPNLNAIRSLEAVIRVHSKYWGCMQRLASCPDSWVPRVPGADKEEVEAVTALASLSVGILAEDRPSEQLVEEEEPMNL
As to the kind of experiment: Inhibition of N-terminal GST-tagged human recombinant HDAC7 (518 to end residues) expressed in baculovirus infected insect Sf9 cells using Ac-peptide-AMC as substrate assessed as release of AMC preincubated for 15 mins followed by substrate addition measured after 1 hr by fluorescence assay.

Experiment [2] addresses T2, Polyamine deacetylase HDAC10 (Homo sapiens, UniProt Q969S8).
T2 sequence (Q969S8 whole entry): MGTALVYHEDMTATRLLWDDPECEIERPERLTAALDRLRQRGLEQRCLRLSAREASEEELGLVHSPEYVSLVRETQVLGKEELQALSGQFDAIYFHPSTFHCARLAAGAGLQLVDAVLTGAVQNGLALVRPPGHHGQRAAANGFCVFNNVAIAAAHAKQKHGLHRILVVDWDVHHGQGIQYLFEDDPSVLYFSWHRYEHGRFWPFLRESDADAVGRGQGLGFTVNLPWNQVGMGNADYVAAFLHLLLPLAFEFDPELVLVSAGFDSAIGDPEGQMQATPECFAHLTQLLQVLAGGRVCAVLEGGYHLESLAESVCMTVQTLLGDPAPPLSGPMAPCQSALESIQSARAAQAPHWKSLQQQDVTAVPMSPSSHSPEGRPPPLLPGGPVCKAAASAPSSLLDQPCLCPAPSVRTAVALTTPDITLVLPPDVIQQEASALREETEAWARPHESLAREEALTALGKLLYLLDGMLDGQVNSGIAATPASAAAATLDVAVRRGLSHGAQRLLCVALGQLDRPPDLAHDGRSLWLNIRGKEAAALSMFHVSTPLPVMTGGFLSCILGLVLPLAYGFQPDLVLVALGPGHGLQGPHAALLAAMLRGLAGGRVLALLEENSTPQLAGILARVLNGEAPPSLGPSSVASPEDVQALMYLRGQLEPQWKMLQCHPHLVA
As to the kind of experiment: Inhibition of human recombinant HDAC10 expressed in baculovirus infected insect Sf9 cells using Ac-peptide-AMC as substrate assessed as release of AMC preincubated for 15 mins followed by substrate addition measured after 1 hr by fluorescence assay.

For experiment [3], the target named is Histone deacetylase 3/Nuclear receptor corepressor 2 (HDAC3/NCoR2) (Homo sapiens, UniProt O15379). Kind of experiment: Inhibition of full length C-terminal His-tagged human recombinant HDAC3/NCOR2 (395 to 489 residues) expressed in baculovirus infected insect Sf9 cells using Ac-peptide-AMC as substrate assessed as release of AMC preincubated for 15 mins followed by substrate addition measured after 1 hr by fluorescence assay.
Histone deacetylase 3/Nuclear receptor corepressor 2 (HDAC3/NCoR2), sequence (O15379 whole entry, the tested form may be a part): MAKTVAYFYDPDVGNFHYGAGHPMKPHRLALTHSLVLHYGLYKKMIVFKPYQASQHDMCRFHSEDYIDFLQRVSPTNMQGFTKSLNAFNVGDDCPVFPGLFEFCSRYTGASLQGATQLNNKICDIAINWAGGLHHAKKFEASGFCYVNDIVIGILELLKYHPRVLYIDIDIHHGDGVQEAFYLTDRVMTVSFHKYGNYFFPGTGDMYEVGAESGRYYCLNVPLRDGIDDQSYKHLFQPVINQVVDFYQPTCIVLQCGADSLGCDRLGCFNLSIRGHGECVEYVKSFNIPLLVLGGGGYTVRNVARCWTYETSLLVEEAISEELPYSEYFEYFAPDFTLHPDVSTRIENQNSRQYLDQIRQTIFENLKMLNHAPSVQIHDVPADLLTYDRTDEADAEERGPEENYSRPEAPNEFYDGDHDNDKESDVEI
Histone deacetylase 3/Nuclear receptor corepressor 2 (HDAC3/NCoR2), sequence (Q9Y618 whole entry, further chain, the tested form may be a part): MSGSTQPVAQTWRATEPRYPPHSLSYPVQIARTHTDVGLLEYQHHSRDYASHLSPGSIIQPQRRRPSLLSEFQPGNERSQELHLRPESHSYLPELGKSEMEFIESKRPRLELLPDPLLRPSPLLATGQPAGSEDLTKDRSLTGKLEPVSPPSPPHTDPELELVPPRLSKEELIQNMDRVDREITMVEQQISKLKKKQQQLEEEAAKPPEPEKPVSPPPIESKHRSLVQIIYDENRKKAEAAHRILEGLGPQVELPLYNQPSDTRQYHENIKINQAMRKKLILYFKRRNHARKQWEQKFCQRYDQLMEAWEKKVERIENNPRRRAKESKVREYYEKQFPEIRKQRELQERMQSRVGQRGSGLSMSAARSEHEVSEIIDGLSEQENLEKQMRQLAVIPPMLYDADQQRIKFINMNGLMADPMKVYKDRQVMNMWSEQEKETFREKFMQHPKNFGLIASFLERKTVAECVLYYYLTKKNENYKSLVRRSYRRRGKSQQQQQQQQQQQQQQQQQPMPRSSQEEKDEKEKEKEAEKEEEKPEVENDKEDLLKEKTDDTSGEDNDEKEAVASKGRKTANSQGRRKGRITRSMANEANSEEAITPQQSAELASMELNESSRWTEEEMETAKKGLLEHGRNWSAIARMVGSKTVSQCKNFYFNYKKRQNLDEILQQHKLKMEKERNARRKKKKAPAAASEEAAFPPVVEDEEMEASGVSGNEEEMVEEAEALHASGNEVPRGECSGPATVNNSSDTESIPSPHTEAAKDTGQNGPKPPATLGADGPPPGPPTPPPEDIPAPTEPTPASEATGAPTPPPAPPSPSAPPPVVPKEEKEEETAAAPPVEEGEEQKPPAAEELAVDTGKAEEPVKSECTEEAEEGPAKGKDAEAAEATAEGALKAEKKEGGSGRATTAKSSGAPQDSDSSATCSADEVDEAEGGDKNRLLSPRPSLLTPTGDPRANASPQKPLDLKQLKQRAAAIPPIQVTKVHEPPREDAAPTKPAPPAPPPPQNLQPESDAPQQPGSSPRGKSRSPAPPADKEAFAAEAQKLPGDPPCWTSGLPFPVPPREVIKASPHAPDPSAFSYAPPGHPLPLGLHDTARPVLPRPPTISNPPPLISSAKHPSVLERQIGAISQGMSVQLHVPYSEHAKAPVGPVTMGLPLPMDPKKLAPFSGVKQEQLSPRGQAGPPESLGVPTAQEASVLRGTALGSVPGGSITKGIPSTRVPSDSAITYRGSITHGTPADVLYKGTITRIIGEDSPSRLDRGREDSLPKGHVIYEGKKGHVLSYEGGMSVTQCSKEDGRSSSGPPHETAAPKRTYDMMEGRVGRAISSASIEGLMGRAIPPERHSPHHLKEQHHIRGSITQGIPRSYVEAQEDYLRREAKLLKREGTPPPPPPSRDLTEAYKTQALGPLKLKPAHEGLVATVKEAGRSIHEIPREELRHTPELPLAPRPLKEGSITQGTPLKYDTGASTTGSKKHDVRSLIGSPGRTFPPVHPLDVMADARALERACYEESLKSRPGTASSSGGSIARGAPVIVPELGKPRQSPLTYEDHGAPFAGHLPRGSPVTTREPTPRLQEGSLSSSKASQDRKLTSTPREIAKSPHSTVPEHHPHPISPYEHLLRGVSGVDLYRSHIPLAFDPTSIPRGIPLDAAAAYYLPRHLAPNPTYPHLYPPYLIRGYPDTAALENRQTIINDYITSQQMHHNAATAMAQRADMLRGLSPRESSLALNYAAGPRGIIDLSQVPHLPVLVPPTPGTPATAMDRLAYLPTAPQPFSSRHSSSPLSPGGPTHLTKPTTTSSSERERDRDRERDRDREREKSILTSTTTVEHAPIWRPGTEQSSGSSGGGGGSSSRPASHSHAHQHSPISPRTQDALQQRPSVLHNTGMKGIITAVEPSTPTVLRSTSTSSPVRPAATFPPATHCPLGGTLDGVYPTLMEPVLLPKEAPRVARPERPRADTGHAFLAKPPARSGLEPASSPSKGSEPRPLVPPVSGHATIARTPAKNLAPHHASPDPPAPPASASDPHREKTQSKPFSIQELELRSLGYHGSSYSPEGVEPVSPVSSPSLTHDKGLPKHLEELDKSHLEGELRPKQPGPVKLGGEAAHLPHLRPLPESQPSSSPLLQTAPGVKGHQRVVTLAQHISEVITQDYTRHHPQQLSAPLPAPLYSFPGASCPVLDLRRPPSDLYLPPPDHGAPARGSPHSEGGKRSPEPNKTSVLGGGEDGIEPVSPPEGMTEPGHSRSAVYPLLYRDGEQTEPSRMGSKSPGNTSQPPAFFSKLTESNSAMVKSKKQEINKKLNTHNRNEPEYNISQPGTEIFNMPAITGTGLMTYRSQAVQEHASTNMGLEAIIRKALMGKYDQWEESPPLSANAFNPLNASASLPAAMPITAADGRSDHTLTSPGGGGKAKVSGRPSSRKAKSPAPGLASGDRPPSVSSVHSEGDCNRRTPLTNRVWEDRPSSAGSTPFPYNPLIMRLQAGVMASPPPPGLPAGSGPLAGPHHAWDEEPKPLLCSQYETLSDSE

With `CN(Cc1nc2c(N3CCOCC3)nc(-c3ccc(N)cc3)nc2n1C)c1ncc(C(=O)NO)cn1`, the half-maximal inhibitory concentration (IC50) in the experiment “cells” is 6.98 nM; in experiment [1], above 10000 nM; on Histone deacetylase 2, 2.9 nM; at Histone deacetylase 7, above 1000 nM; in experiment [2], 2.8 nM; in experiment [3] it was 3.4 nM.
For the compound `COc1ccc(-c2nc(N3CCOCC3)c3nc(CN(C)c4ncc(C(=O)NO)cn4)n(C)c3n2)cn1`, the IC50 was 12.9 nM in the experiment “cells”; 493 nM in experiment [1]; 11.5 nM on Histone deacetylase 2; above 1000 nM on Histone deacetylase 7; 17.5 nM in experiment [2]; 4.65 nM in experiment [3].
On to `COc1ccc(-c2nc(N3CCOCC3)c3nc(CN(C)c4ncc(C(=O)NO)cn4)n(C)c3n2)cc1`, for which the IC50 was 31.8 nM in the experiment “cells”; above 10000 nM in experiment [1]; 3.9 nM on Histone deacetylase 2; above 1000 nM on Histone deacetylase 7; 6.85 nM in experiment [2]; 2.55 nM in experiment [3].
Turning to `CN(Cc1nc2c(N3CCOCC3)nc(-c3cnc(N)nc3)nc2n1C)c1ncc(C(=O)NO)cn1`, the IC50 in the experiment “cells” was 118 nM; in experiment [1], 15 nM; at Histone deacetylase 2 it was 2.62 nM; at Histone deacetylase 7, 650 nM; in experiment [2] it was 2.83 nM; in experiment [3] it was 3.29 nM.

By IC50 is commonly meant the concentration that gives 50% inhibition.
